Shown are actives, neighbours in structure and some others; about 2.4% of the full set was active somewhere.
rRNA inh HTS = reduced GFP signal of wild-type E. coli, primary screen, bacterial rRNA inhibitor project, GFP/RFP fluorescence, OD600, single point; E. coli WT GFP vs humanized-ribosome RFP mutants, 24 h; active compounds read low; DMSO median 0, no signal -100; GFP signal change (wild-type ribosome), % (no concentration beside the values); 1.6% of 350,000 active;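 active = significant combined selectivity score with lowered wild-type GFP, culture density cut under 30%, mutant RFP and density less affected; inactive = any of these conditions unmet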
ARNT TACC3 PPI = disruptors of ARNT/TACC3 protein interaction, primary screen, biochemical, AlphaScreen, single concentration; AlphaScreen His-ARNT PAS-B/GST-TACC3 binding, luminescence; TACC3 fragment carries E629A point mutation; inhibition, % at 9.99 µM; 0.66% of 390,000 active;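 active = mean inhibition of replicates at least 50% and at least half of replicates each reaching 50%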;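 note: 0% = complete ARNT plus TACC3 wells and 100% = ARNT alone without TACC3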
S100A4 inh HTS = inhibitors of S100A4-myosin IIA peptide binding, primary screen, biochemical, fluorescence polarization, TAMRA-MyoIIA peptide. inhibition, % at 10.7 µM. 0.14% of 360,000 active. AID 652163, 2013;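 active = mean inhibition of at least 70% across replicates, with every replicate also reaching that level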
Target sequence (P26447 whole entry, looked up): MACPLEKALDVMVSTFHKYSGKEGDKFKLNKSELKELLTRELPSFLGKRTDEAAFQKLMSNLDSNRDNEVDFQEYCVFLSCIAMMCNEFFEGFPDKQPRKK
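Compound dosing: one dose per compound; test system: human S100A4 monomer with TAMRA-labelled myosin IIA peptide; probe or stimulus: TAMRA-labelled myosin IIA heavy-chain peptide probe, 5 nM; medium: HEPES buffer with Ca2+, pH 7.2; schedule: 5 min incubation before reading; benchmarks: neutral control DMSO, positive control TFP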
Casp6 inh = human caspase-6 inhibitors, primary screen, biochemical, VEID-R110 fluorescence, single point, set 2; inhibition, % at 12.5 µM; purified caspase-6, Z-VEID-R110 cleavage fluorescence; 0.53% of 350,000 active; AID 686996, 2013; P55212;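 active = mean inhibition across replicates at least about 35%, with every replicate also reaching that limit, limit read from the data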;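 note: 0% = median of neutral control wells and 100% = no fluorescence left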
Target sequence (P55212 24-179 limits assumed): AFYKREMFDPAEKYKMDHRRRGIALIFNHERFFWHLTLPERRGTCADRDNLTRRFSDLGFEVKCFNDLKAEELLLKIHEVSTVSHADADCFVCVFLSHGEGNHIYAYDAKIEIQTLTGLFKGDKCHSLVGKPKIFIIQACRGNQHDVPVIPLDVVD
Target sequence (P55212 194-293 limits assumed): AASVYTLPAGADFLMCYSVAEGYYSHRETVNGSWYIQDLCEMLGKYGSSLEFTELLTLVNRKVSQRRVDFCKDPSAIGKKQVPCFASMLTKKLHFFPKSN
ERAP1 HTS inh = human ERAP1 aminopeptidase inhibitors, primary screen, biochemical, single point, plate reader; 0.15% of 340,000 active; Endoplasmic reticulum aminopeptidase 1 (Homo sapiens), Q9NZ08; inhibition, % at 10.7 µM; recombinant ERAP1, Leu-AMC fluorescence, 60 min; AID 652197, 2013;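 active = mean replicate inhibition of at least 30%, or all replicates individually reaching that 30% level; inactive = mean below 30% and not every replicate reaching it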;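 note: 0% = neutral control wells and 100% = L-leucinethiol positive control wells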
PGC1a acetyl inh = inhibitors of PGC1a acetylation signal, primary screen, cell-based, U2OS, AlphaScreen, inhibitor mode; 0.17% of 350,000 active; inhibition, % at 15.6 µM; AlphaScreen anti-acetyl-lysine; with virally co-expressed GCN5 acetyltransferase;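 active = every replicate shows inhibition of at least 40%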;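 note: 0% = neutral control wells and 100% = positive control wells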
* marks the source's active call; other numbers are inactive results; / = no result given.

SMILES	rRNA inh HTS	ARNT TACC3 PPI	S100A4 inh HTS	Casp6 inh	ERAP1 HTS inh	PGC1a acetyl inh
COC(=O)c1ccc(-n2c(C)ccc2-c2ccccc2)cc1	-22.1*	3.2	-3.2	-0.8	-0.4	2.3
C[C@H]1CCCCO[C@@H](CN(C)C(=O)Nc2ccc(F)cc2)[C@@H](C)CN([C@@H](C)CO)C(=O)c2cc(N(C)C)ccc2O1	-0.7	/	/	/	/	3.0
O=C(Nc1nc(-c2ccccc2)ns1)c1cccs1	-37.5*	25.0	-2.2	0.1	2.3	5.4
CCC(=O)N(C)/C=C1\Sc2ccccc2C1=O	/	5.7	/	/	/	-9.2
Cc1cccc(NC(=S)N/N=C/c2cccc(O)c2)c1C	-23.5*	2.3	3.4	1.0	/	-10.8
Cc1ccc(S(=O)(=O)Nc2ccc3c(c2)C(=O)N([C@@H](C)CO)C[C@@H](C)[C@@H](CN(C)S(=O)(=O)c2cn(C)cn2)OCCCC[C@@H](C)O3)cc1	-3.9	-5.2	133.5*	-1.1	-5.7	-16.1
Cc1ccc(NC(=S)NC2CCSc3ccccc32)cc1 (stereo unspecified)	-44.3*	/	-2.2	6.3	-1.7	/
CC(=O)N1CCc2c(sc(NC(=O)Cc3ccccc3)c2C(N)=O)C1	8.4	3.8	-0.2	66.8*	-2.9	2.3
COc1ccc(NC(=O)Nc2ccc3c(c2)C(=O)N([C@H](C)CO)C[C@@H](C)[C@@H](CN(C)C(=O)CCCN(C)C)OCCCC[C@@H](C)O3)cc1	3.0	-0.4	5.6	0.8	-0.8	0.8
Cc1ccc(C)c(C(=O)COC(=O)c2n[nH]c3ccccc23)c1	-55.7	-2.8	0.8	-0.4	-0.6	/
CCCCN(CC)c1nc(-c2ccncc2)nc2ccccc12	/	-3.2	/	/	/	-14.0
COC(=O)c1ccc([C@@H]2C=C(C(=O)N3CCN(Cc4ccc5c(c4)OCO5)CC3)O[C@H](OCc3ccc(CO)cc3)C2)cc1	/	9.2	-11.4	2.7	-3.7	-15.0
CC(=O)N(NC(=O)c1ccccc1Cl)C1CC(=O)N(c2ccc(C)cc2)C1=O (stereo unspecified)	/	46.6*	/	/	/	-2.7
C[C@H](CO)N1C[C@H](C)[C@@H](CN(C)C(=O)Nc2cccc3ccccc23)Oc2ccc(NC(=O)Nc3ccc4c(c3)OCO4)cc2C1=O	4.4	3.1	26.5	-1.5	-0.3	0.2
CC(=O)Nc1ccc2c(c1)C(=O)N(C)[C@H]1CC[C@@H](CC(=O)NC3CCCCC3)O[C@@H]1CO2	3.0	-28.8	/	/	/	1.8
CCCn1c(/C=C/c2cc[n+](C)cc2)nc2ccccc21	18.9	7.0	-14.0	-15.8	41.2*	5.7
C[C@@H]1CCCCO[C@H](CN(C)C(=O)Nc2ccccc2)[C@@H](C)CN([C@H](C)CO)C(=O)c2cc(NC(=O)NC3CCCCC3)ccc2O1	3.0	-8.3	12.4	0.3	-3.9	-3.3
CCC(C)n1c(=S)[nH]c2c(sc3ccc([N+](=O)[O-])cc32)c1=O (stereo unspecified)	-32.5*	17.0	-1.7	0.4	0.9	/
COc1ccc(C[C@H]2CCc3cnnn3COC[C@@H](C)NC2=O)cc1	3.4	/	/	/	/	/
[O-][n+]1c2ccccc2[n+]([O-])c2cc(O)ccc21	-12.5	8.9	2.8	67.8*	1.4	/
COc1cc(OC)c(OC)cc1CN1CCSCC1	12.4	-2.6	-4.0	35.7*	-0.8	11.9
COc1ccc(C=CC(=O)c2cc(O)ccc2O)cc1	-36.3*	-0.7	3.0	3.3	0.6	-8.2
COC(=O)c1cccc(NC(=S)Nc2ccccc2Cl)c1	-2.3	2.8	1.8	3.6	/	-0.3
COc1cc(/C=C2\SC(=O)N(c3cccc(Cl)c3)C2=O)cc([N+](=O)[O-])c1O	-33.3*	25.4	0.7	-6.7	-2.3	-4.3
CO[C@@H]1CN(C)C(=O)c2cc(NC(=O)C3CCOCC3)ccc2OC[C@@H](C)N(CC2CCCCC2)C[C@H]1C	3.0	/	0.5	-1.3	0.6	4.1
SMILES	rRNA inh HTS	ARNT TACC3 PPI	S100A4 inh HTS	Casp6 inh	ERAP1 HTS inh	PGC1a acetyl inh
CCNc1nc(N)c(C(=C(C#N)C#N)c2ccccc2)s1	/	-9.0	/	/	/	-21.8
O=C1N[C@@H](Cc2ccccc2)COCc2cn(nn2)CC[C@@H]1Cc1ccc(-c2ccccc2)cc1	-2.5	/	/	/	/	/
COc1ccc(OCC(=O)N/N=C2\CCCCc3ccccc32)cc1	-28.9*	1.0	-6.6	3.6	1.9	/
Cc1ccn(CCNC(=O)C2CCC(=O)N(Cc3ccc(Cl)cc3)C2)n1 (stereo unspecified)	2.3	-4.6	3.0	-0.1	-5.4	-6.9
O=C(CCl)N=c1sccn1Cc1cccc2ccccc12	-1.4	23.2	5.9	4.3	1.2	/
O=[N+]([O-])c1ccc2nc(NS(=O)(=O)c3ccccc3[N+](=O)[O-])sc2c1	-29.2	7.4	-1.0	6.4	4.5	/
C[C@H]1CN([C@@H](C)CO)C(=O)Cc2cc(NC(=O)CCC(F)(F)F)ccc2O[C@@H]1CN(C)C	9.6	3.2	107.5*	1.0	-1.6	0.2
COc1ccc(CCC(=O)Nc2ccc(S(=O)(=O)Nc3ncccn3)cc2)cc1	/	3.0	-1.3	-1.9	0.0	5.5
Cc1cc(=O)oc2c3c(cc(OCC(=O)N[C@@H](C)C(=O)O)c12)OC(C)(C)CC3	2.1	7.7	11.9	1.4	6.9	/
CO[C@H]1CN(C)C(=O)c2cc(NC(=O)NC3CCCCC3)ccc2OC[C@@H](C)N(CCc2ccccc2)C[C@H]1C	-0.7	1.1	0.6	2.6	1.4	-2.4
Cc1[nH][nH]c(=O)c1C(c1c(C)[nH][nH]c1=O)c1cn(Cc2ccc(Cl)c(Cl)c2)c2ccccc12	-30.4*	/	-6.0	22.0	0.4	/
COC(=O)c1cccc(NC(=S)Nc2ccc(Cl)c(Cl)c2)c1	-47.7*	-22.6	-1.3	-0.7	-3.3	3.5
CC(=O)N1CC(=O)N2[C@H](CO)[C@@H](c3ccc(-c4cccc(C(=O)N(C)C)c4)cc3)[C@H]2C1	5.4	/	0.3	-0.6	-1.5	-8.2
O=C(O)CCC(=O)Nc1sc2c(c1C(=O)NCc1ccccc1)CCCC2	-4.7	-0.4	-8.0	0.8	0.2	-5.3
C[C@H](CO)N1C[C@H](C)[C@@H](CN(C)S(=O)(=O)c2cn(C)cn2)Oc2ccc(NS(=O)(=O)c3cn(C)cn3)cc2CC1=O	-1.2	-13.1	2.4	3.6	0.3	6.5
COC(=O)c1cccc(-n2sc3ccccc3c2=O)c1	-13.6	2.4	-3.0	3.9	86.4*	-1.6
C[C@H]1CCCCO[C@@H](CN(C)Cc2ccc(C(F)(F)F)cc2)[C@@H](C)CN([C@@H](C)CO)C(=O)c2cc(NS(=O)(=O)c3cn(C)cn3)ccc2O1	-0.6	5.7	-7.3	-1.1	2.1	6.6
O=C(CSc1nnc2ccc(-c3ccc(F)cc3)nn12)NCC1CCCO1 (stereo unspecified)	8.9	2.0	0.8	7.8	-1.1	/
